Read-outs that look alike come from different tables or passages of the source.
Experiments:
[1] = test system: HSV-1; assay: Virus-induced cytopathicity, HSV-1; assay type: cell-based, herpes simplex virus type 1; settings: read-out: Antiviral activity EC50 HSV-1; Table 4; HEL cells
[2] = test system: HSV-2; assay: Virus-induced cytopathicity, HSV-2; assay type: cell-based, herpes simplex virus type 2; settings: read-out: Antiviral activity EC50 HSV-2
[3] = test system: HSV-1 TK–; assay: Virus-induced cytopathicity, TK– HSV-1 KOS ACVr in HEL cells; assay type: cell-based, herpes simplex virus type 1; settings: read-out: Antiviral activity EC50 HSV-1 TK–
[4] = test system: Vaccinia virus; assay: microbe, parasite or virus in culture; assay type: cell-based; settings: for EC50: read-out: Antiviral activity EC50 Vaccinia virus
[5] = test system: HEL cells; assay: Cytotoxicity, alteration of cell morphology; assay type: cell-based, human
[6] = test system: herpesviruses; assay: organism not typed; assay type: cell-based; settings: for EC50: HEL
[7] = test system: HSV; assay: Antiviral activity against HSV; assay type: cell-based, herpes simplex virus; settings: HEL
[8] = target: T1, HCMV DNA pol (Human cytomegalovirus, UniProt P08546); assay: DNA polymerase inhibition, HCMV DNA pol; assay type: biochemical; settings: IC50 HCMV DNA pol dGTP, calf thymus DNA, radiolabeled [3H]dGTP
T1 sequence (P08546 1-1242): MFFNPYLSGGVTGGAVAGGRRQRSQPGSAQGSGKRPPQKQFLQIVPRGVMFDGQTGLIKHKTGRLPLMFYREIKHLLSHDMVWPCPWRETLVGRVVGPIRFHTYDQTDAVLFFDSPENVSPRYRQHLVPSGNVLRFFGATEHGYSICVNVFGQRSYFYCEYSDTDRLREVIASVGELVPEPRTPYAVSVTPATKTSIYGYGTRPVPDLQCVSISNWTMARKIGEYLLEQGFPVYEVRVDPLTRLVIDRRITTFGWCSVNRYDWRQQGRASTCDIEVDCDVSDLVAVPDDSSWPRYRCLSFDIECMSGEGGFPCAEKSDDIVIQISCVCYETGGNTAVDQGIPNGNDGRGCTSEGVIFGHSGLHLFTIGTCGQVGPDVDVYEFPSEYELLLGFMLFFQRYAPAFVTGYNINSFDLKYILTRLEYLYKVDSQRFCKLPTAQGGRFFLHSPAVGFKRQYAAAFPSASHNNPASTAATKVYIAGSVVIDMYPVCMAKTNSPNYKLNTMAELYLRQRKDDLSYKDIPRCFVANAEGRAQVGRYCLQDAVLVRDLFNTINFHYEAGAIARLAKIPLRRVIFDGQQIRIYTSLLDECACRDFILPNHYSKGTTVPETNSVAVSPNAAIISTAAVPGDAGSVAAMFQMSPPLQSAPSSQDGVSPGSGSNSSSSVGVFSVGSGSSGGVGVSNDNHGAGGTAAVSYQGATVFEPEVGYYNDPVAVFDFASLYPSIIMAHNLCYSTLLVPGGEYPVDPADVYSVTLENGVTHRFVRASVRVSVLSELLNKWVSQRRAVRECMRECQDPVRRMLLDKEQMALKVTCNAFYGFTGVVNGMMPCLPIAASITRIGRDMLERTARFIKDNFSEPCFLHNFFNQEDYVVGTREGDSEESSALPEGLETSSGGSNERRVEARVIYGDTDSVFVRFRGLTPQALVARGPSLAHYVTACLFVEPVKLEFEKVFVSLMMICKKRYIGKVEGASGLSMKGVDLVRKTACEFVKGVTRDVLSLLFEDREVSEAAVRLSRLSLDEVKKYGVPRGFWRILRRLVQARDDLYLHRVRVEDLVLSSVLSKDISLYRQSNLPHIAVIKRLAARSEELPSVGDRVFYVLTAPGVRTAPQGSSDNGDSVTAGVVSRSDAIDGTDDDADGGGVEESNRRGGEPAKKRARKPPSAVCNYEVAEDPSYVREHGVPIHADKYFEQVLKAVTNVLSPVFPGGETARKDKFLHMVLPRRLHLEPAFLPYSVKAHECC
In short: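 Recombinant or source enzyme not specified. HCMV DNA polymerase reaction uses activated calf thymus DNA as template/primer, 100 uM of each of three unlabeled dNTPs, and 0.5 uM rate-limiting tritium-labeled dNTP ([3H]dGTP or [3H]dTTP, as competitive substrate). The diphosphate form of the test compound is added in serial dilutions, up to 100 uM.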

[9] = Cytostatic activity, inhibition of cell growth; assay type: cell-based, human; settings: human, HEL cells, Cytotoxicity Cell growth (CC50), Table 3
[10] = test system: TK+ VZV OKA strain; assay type: cell-based, varicella-zoster virus
[11] = test system: TK– VZV 07-1 strain; assay type: cell-based, varicella-zoster virus
[12] = test system: HCMV AD-169 strain; assay: Virus-induced cytopathic effect, HCMV AD-169 strain in HEL cells; assay type: cell-based, human cytomegalovirus
[13] = test system: HCMV Davis strain; assay: Virus-induced cytopathic effect, HCMV Davis strain in HEL cells; assay type: cell-based, human cytomegalovirus
[14] = test system: HSV-1 mutant viruses; assay type: cell-based, herpes simplex virus type 1; settings: Figure 2
In short: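 HSV-1 TK and DNA polymerase mutants were derived from the reference KOS strain and tested by CPE reduction. Confluent HEL cultures in 96-well plates were infected and incubated with varying test compound concentrations. Cytopathicity was scored once it was complete in untreated infected controls. […] Fold-resistance is EC50 mutant divided by EC50 wild-type KOS. Reference antiherpetic drugs were run alongside.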

[15] = test system: HEL cells; assay: Cytostatic activity, inhibition of cell growth; assay type: cell-based, human
[16] = read-out: EC50 values, replication of HSV-1, HSV-2 and TK-HSV-1 (range)
[17] = read-out: EC50 against VZV, HCMV, HSV-1, HSV-2, and Vaccinia virus (range)

## 4,4,5,5,6,6,7,7,8,8,9,9,10,10,11,11,11-Heptadecafluoroundecyl hydrogen ((2–(2,6-dioxo-1,2,3,6-tetrahydro-9H-purin-9-yl)ethoxy)methyl)phosphonate [Compound 19]
[1]
  EC50: > 100 µM
[2]; Table 4, HEL cells
  EC50: > 100 µM
[3]; Table 4, HEL cells
  EC50: > 100 µM
[4]
  EC50: > 100 µM
[5]; Table 3
  Cytotoxicity Cell morphology (MCC): ≥100 μM
[5]; Table 4
  Cytotoxicity Cell morphology (MCC): >100 μM
[6]
  anti-herpesvirus activity (in words): did not display any potent anti-herpesvirus activity

## O=c1[nH]c(=O)c2ncn(CC(CO)OCP(=O)(O)O)c2[nH]1 (racemic) [Compound 5, (RS)-(((1–(2,6-Dioxo-1,2,3,6-tetrahydro-9H-purin-9-yl)-3-hydroxypropan-2-yl)oxy)methyl)phosphonic acid]
[4]; Orthopoxvirus vaccinia, HEL
  EC50: 39 ± 27 µM
[5]; Table 1
  Cytotoxicity Cell morphology (MCC): ≥300 μM
[5]; Table 2
  Cytotoxicity Cell morphology (MCC): >100 μM
[7]; [16]
  EC50: 16 to 39 µM
[6]
  anti-herpesvirus activity (in words): able to inhibit the replication of herpesviruses
[6]; [17]
  EC50: 17 to 43 µM

## Nc1nc2c(ncn2COCCOP(=O)(O)OP(=O)(O)OP(=O)(O)O)c(=O)[nH]1 [ACV-TP, acyclovir triphosphate]
[8]
  IC50: 0.77 ± 0.04 µM

## Nc1nc2c(ncn2COCCO)c(=O)[nH]1 [Acyclovir, acyclovir, reference compound]
[4]; Orthopoxvirus vaccinia, HEL
  EC50: > 250 µM
[5]; Table 2
  Cytotoxicity Cell morphology (MCC): >250 μM

## O=c1[nH]c(=O)n([C@H]2C[C@H](O)[C@@H](CO)O2)cc1/C=C/Br [Brivudin, brivudin, reference compound]
[2]; Human alphaherpesvirus 2, HEL
  EC50: 112 ± 37 µM
[3]
  EC50: 50 µM
[5]; Table 1
  Cytotoxicity Cell morphology (MCC): >300 μM
[5]; Table 2
  Cytotoxicity Cell morphology (MCC): >250 μM
[5]; Table 3
  Cytotoxicity Cell morphology (MCC): ≥300 μM
[9]
  CC50 at 3 days: 168 ± 41 µM

## Nc1ccn(C[C@@H](CO)OCP(=O)(O)O)c(=O)n1 [Cidofovir, cidofovir]
[9]
  CC50 at 3 days: 170 ± 61 µM

## O=c1[nH]c(=O)c2ncn(CCOCP(=O)(O)O)c2[nH]1 [Compound 4, ((2–(2,6-Dioxo-1,2,3,6-tetrahydro-9H-purin-9-yl)ethoxy)methyl)phosphonic acid]
[10]
  selectivity index (ratio CC50/EC50): 42
[11]
  selectivity index (ratio CC50/EC50): 24
[12]
  selectivity index (ratio CC50/EC50): 11
[13]
  selectivity index (ratio CC50/EC50): 13
[4]
  Antiviral activity EC50 Vaccinia virus: lacked activity
[4]; Orthopoxvirus vaccinia, HEL
  EC50: > 345 µM
[5]; Table 1
  Cytotoxicity Cell morphology (MCC): >345 μM
[7]; [16]
  EC50: 16 to 39 µM
[6]
  anti-herpesvirus activity (in words): able to inhibit the replication of herpesviruses
[6]; read-out: EC50 values against VZV, HCMV, HSV-1, and HSV-2 (range)
  EC50: 2.6 to 25.6 µM
[14]; HSV-1 DNA polymerase mutants, same magnitude as adefovir
  change of EC50 for DNA polymerase mutant viruses: increase in the EC50
[14]; HSV-1 TK mutants
  activity against viruses bearing mutations in the viral TK: remained active

## O=c1[nH]c(=O)c2ncn(C[C@@H](CO)OCP(=O)(O)O)c2[nH]1 [Compound 6, (S)-(((1–(2,6-Dioxo-1,2,3,6-tetrahydro-9H-purin-9-yl)-3-hydroxypropan-2-yl)oxy)methyl) phosphonic acid]
[4]; Orthopoxvirus vaccinia, HEL
  EC50: 39 ± 27 µM
[5]; Table 1
  Cytotoxicity Cell morphology (MCC): >300 μM
[5]; Table 2
  Cytotoxicity Cell morphology (MCC): >100 μM
[7]; [16]
  EC50: 16 to 39 µM
[6]
  anti-herpesvirus activity (in words): able to inhibit the replication of herpesviruses
[6]; [17]
  EC50: 17 to 43 µM

## O=c1[nH]c(=O)c2ncn(C[C@H](CF)OCP(=O)(O)O)c2[nH]1 [Compound 7, (R)-(((1–(2,6-Dioxo-1,2,3,6-tetrahydro-9H-purin-9-yl)-3-fluoropropan-2-yl)oxy)methyl)phosphonic acid]
[4]; Orthopoxvirus vaccinia, HEL
  EC50: > 313 µM
[5]; Table 1
  Cytotoxicity Cell morphology (MCC): >313 μM

## O=c1[nH]c(=O)c2ncn(C[C@@H](CF)OCP(=O)(O)O)c2[nH]1 [Compound 8, (S)-(((1–(2,6-Dioxo-1,2,3,6-tetrahydro-9H-purin-9-yl)-3-fluoropropan-2-yl)oxy)methyl)phosphonic acid]
[4]; Orthopoxvirus vaccinia, HEL
  EC50: > 329 µM
[5]; Table 1
  Cytotoxicity Cell morphology (MCC): >329 μM

## C[C@H](Cn1cnc2c(=O)[nH]c(=O)[nH]c21)OCP(=O)(O)O [Compound 9, (R)-(((1–(2,6-Dioxo-1,2,3,6-tetrahydro-9H-purin-9-yl)propan-2-yl)oxy)methyl)phosphonic acid]
[4]; Orthopoxvirus vaccinia, HEL
  EC50: > 100 µM
[5]; Table 1
  Cytotoxicity Cell morphology (MCC): >100 μM

## O=c1nc(NC2CC2)c2ncn(CCOCP(=O)(O)O)c2[nH]1 [Compound 17, ((2–(6-(Cyclopropylamino)-2-oxo-2,3-dihydro-9H-purin-9-yl)ethoxy)methyl)phosphonic acid]
[4]; Orthopoxvirus vaccinia, HEL
  EC50: > 100 µM
[5]; Table 3
  Cytotoxicity Cell morphology (MCC): >100 μM
[6]
  activity in all assays (in words): completely inactive in all assays

## CCCCCCCCCCCCCCCCOCCCOP(=O)(O)COCCn1cnc2c(=O)[nH]c(=O)[nH]c21 [Compound 18, 3-(Hexadecyloxy)propyl hydrogen ((2–(2,6-dioxo-1,2,3,6-tetrahydro-9H-purin-9-yl)ethoxy)methyl)phosphonate]
[4]; Orthopoxvirus vaccinia, HEL
  EC50: > 100 µM
[5]; Table 3
  Cytotoxicity Cell morphology (MCC): 100 μM
[5]; Table 4
  Cytotoxicity Cell morphology (MCC): >100 μM
[15]
  increase in cytostatic activity versus parent compound 4: 11 fold
[7]; read-out: EC50 values against HSV-1 and HSV-2 (range)
  EC50: 1.8 to 4 µM

## Nc1nc(O)c2ncn(COC(CO)CO)c2n1 [Ganciclovir, ganciclovir, reference compound]
[4]; Orthopoxvirus vaccinia, HEL
  EC50: > 100 µM
[5]; Table 2
  Cytotoxicity Cell morphology (MCC): >100 μM
[9]
  CC50 at 3 days: ≥ 317 µM
